Assay results reported in ChEMBL document CHEMBL1765070, “Structure-based design of potent and selective 3-phosphoinositide-dependent kinase-1 (PDK1) inhibitors” (J Med Chem, 2011).

How the values were obtained:
[1] = Antiproliferative activity against human F-36P cells; assay type: functional, cell-based
[2] = test system: K562; assay: Antiproliferative activity against human K562 cells; assay type: functional, cell-based
[3] = molecular target: cAMP-dependent protein kinase catalytic subunit PRKX (Homo sapiens) (UniProt P51817); assay: Inhibition of human PrKX assessed as residual activity at 10 uM
[4] = test system: Mus musculus; assay: Inhibition of PDK1-mediated AKT phosphorylation at Thr308 residue in human OCI-AML-2 cells xenografted in SCID mouse at 100 mg/kg, ip after 3 hrs by LC/MS/MS analysis; conditions: OCI-AML2, ip, read-out: INH
[5] = molecular target: Serine/threonine-protein kinase Sgk1 (Homo sapiens) (UniProt O00141); assay: Inhibition of human SGK assessed as residual activity at 10 uM
[6] = molecular target: Protein kinase C zeta type (Homo sapiens) (UniProt Q05513); assay: Inhibition of human PKCzeta assessed as residual activity at 10 uM
[7] = molecular target: Ribosomal protein S6 kinase alpha-2 (Homo sapiens) (UniProt Q15349); assay: Inhibition of human RSK3 assessed as residual activity at 10 uM
[8] = molecular target: Death-associated protein kinase 3 (Homo sapiens) (UniProt O43293); assay: Inhibition of human ZIPK assessed as residual activity at 10 uM
[9] = molecular target: Ribosomal protein S6 kinase alpha-6 (Homo sapiens) (UniProt Q9UK32); assay: Inhibition of human RSK4 assessed as residual activity at 10 uM
[10] = test system: OCI-AML2; assay: Antiproliferative activity against human OCI-AML2 cells; assay type: functional, cell-based
[11] = molecular target: Ribosomal protein S6 kinase alpha-3 (Homo sapiens) (UniProt P51812); assay: Inhibition of human RSK2 assessed as residual activity at 10 uM
[12] = test system: Mus musculus; assay: Inhibition of PDK1-mediated RSK phosphorylation at Ser221 residue in human OCI-AML-2 cells xenografted in SCID mouse at 100 mg/kg, ip after 6 hrs by LC/MS/MS analysis; conditions: OCI-AML2, ip, read-out: INH
[13] = test system: Hepatocyte growth factor receptor (Homo sapiens), P08581 [Y1248H]; assay: Inhibition of human MET Y1248H assessed as residual activity at 10 uM
[14] = molecular target: Mitogen-activated protein kinase kinase kinase 5 (Homo sapiens, UniProt Q99683); assay: Inhibition of ASK1
[15] = Antiproliferative activity against human OCI-AML3 cells; assay type: functional, cell-based; conditions: OCI-AML-3
[16] = molecular target: Proto-oncogene tyrosine-protein kinase receptor Ret (Homo sapiens) (UniProt P07949); assay: Inhibition of human RET assessed as residual activity at 10 uM
[17] = molecular target: Serine/threonine-protein kinase BRSK1 (Homo sapiens) (UniProt Q8TDC3); assay: Inhibition of human BRSK1 assessed as residual activity at 10 uM
[18] = Cmax in SCID mouse xenografted with human OCI-AML-2 cells at 100 mg/kg, ip administered as a single dose by LC/MS/MS analysis; assay type: ADME, organism-based; design: dose 100 mg/kg, route intraperitoneal; conditions: in vivo
Procedure, shortened: (§1)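 SCID mice with subcutaneous OCI-AML2 xenografts (~500-600 mm3) received a single 100 mg/kg ip dose in 1% DMSO, 20% PEG400, pH 4.2. hIGF-I was injected iv at 3 or 6 h, with blood and tumor taken 10 min after. Compound levels were measured by LC/MS/MS.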

[19] = molecular target: 3-phosphoinositide-dependent protein kinase 1 (Homo sapiens) (UniProt O15530); assay: Inhibition of human PDK1 assessed as residual activity at 10 uM
[20] = test system: HEL; assay: Antiproliferative activity against human HEL 92.1.7 cells; assay type: functional, cell-based
[21] = test system: Mus musculus; assay: Inhibition of PDK1-mediated RSK phosphorylation at Ser221 residue in human OCI-AML-2 cells xenografted in SCID mouse at 100 mg/kg, ip after 3 hrs by LC/MS/MS analysis; conditions: OCI-AML2, ip, read-out: INH
[22] = molecular target: Serine/threonine-protein kinase Chk2 (Homo sapiens) (UniProt O96017); assay: Inhibition of human CHK2 assessed as residual activity at 10 uM
[23] = molecular target: Ribosomal protein S6 kinase alpha-1 (Homo sapiens) (UniProt Q15418); assay: Inhibition of human RSK1 assessed as residual activity at 10 uM
[24] = molecular target: Inhibitor of nuclear factor kappa-B kinase subunit alpha (Homo sapiens, UniProt O15111); assay: Inhibition of IKK1
[25] = molecular target: NUAK family SNF1-like kinase 1 (Homo sapiens) (UniProt O60285); assay: Inhibition of human ARK5 assessed as residual activity at 10 uM
[26] = molecular target: Rho-associated protein kinase 2 (Homo sapiens) (UniProt O75116); assay: Inhibition of human ROCK2 assessed as residual activity at 10 uM
[27] = molecular target: Serine/threonine-protein kinase NLK (Homo sapiens) (UniProt Q9UBE8); assay: Inhibition of human NLK assessed as residual activity at 10 uM
[28] = molecular target: Tyrosine-protein kinase SYK (Homo sapiens, UniProt P43405); assay: Inhibition of SYK
[29] = molecular target: Serine/threonine-protein kinase Sgk2 (Homo sapiens) (UniProt Q9HBY8); assay: Inhibition of human SGK2 assessed as residual activity at 10 uM
[30] = molecular target: Serine/threonine-protein kinase 17A (Homo sapiens) (UniProt Q9UEE5); assay: Inhibition of human DRAK1 assessed as residual activity at 10 uM
[31] = molecular target: Serine/threonine-protein kinase BRSK2 (Homo sapiens) (UniProt Q8IWQ3); assay: Inhibition of human BRSK2 assessed as residual activity at 10 uM
[32] = test system: Hepatocyte growth factor receptor (Homo sapiens), P08581 [D1246H]; assay: Inhibition of human MET D1246H mutant assessed as residual activity at 10 uM
[33] = molecular target: T1, TGF-beta receptor type-1 (Homo sapiens, UniProt P36897); assay: Inhibition of ALK5
T1 sequence (P36897 whole entry): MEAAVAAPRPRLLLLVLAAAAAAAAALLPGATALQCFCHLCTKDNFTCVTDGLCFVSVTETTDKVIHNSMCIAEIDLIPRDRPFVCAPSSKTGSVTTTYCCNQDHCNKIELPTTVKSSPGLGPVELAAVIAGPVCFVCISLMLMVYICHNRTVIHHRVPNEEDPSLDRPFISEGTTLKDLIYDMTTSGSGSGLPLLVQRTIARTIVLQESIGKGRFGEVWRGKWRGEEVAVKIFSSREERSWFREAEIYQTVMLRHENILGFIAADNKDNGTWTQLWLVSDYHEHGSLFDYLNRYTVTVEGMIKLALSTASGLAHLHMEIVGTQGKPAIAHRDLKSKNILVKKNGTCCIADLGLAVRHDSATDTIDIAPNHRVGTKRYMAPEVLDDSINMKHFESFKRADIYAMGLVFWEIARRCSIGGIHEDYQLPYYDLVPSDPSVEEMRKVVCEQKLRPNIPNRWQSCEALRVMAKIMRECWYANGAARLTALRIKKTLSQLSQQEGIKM

[34] = molecular target: Rho-associated protein kinase 2 (Rattus norvegicus) (UniProt Q62868); assay: Inhibition of rat ROCK2 assessed as residual activity at 10 uM
[35] = molecular target: Ribosomal protein S6 kinase alpha-1 (Rattus norvegicus) (UniProt Q63531); assay: Inhibition of rat RSK1 assessed as residual activity at 10 uM
[36] = test system: Mus musculus; assay: Inhibition of PDK1-mediated AKT phosphorylation at Thr308 residue in human OCI-AML-2 cells xenografted in SCID mouse at 100 mg/kg, ip after 6 hrs by LC/MS/MS analysis; conditions: OCI-AML2, ip, read-out: INH
[37] = AUC in SCID mouse xenografted with human OCI-AML-2 cells at 100 mg/kg, ip administered as a single dose by LC/MS/MS analysis; assay type: ADME, organism-based; design: dose 100 mg/kg, route intraperitoneal; conditions: in vivo; procedure, shortened: as §1
[38] = molecular target: RAC-gamma serine/threonine-protein kinase (Homo sapiens) (UniProt Q9Y243); assay: Inhibition of human PKBgamma assessed as residual activity at 10 uM
[39] = molecular target: RAC-alpha serine/threonine-protein kinase (Homo sapiens, UniProt P31749); assay: Inhibition of AKT1
[40] = molecular target: Vascular endothelial growth factor receptor 2 (Homo sapiens, UniProt P35968); assay: Inhibition of VEGFR2
[41] = molecular target: Phosphatidylinositol 4,5-bisphosphate 3-kinase catalytic subunit gamma isoform (Homo sapiens, UniProt P48736); assay: Inhibition of PI3Kgamma
[42] = molecular target: Glycogen synthase kinase-3 beta (Homo sapiens, UniProt P49841); assay: Inhibition of GSK3B

Serine/threonine-protein kinase 17A (Homo sapiens), sequence (Q9UEE5 whole entry): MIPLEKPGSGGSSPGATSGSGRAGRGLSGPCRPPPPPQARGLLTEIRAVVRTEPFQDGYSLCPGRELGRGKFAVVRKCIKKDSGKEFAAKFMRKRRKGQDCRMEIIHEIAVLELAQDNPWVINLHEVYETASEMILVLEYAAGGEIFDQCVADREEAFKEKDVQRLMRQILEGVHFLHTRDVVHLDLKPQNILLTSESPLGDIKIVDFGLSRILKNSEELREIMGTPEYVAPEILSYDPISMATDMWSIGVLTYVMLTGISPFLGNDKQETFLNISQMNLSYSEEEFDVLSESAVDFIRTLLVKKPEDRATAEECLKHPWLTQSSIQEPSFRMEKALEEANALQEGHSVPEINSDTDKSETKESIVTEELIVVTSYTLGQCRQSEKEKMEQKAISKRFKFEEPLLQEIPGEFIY
Serine/threonine-protein kinase BRSK2 (Homo sapiens), sequence (Q8IWQ3 whole entry): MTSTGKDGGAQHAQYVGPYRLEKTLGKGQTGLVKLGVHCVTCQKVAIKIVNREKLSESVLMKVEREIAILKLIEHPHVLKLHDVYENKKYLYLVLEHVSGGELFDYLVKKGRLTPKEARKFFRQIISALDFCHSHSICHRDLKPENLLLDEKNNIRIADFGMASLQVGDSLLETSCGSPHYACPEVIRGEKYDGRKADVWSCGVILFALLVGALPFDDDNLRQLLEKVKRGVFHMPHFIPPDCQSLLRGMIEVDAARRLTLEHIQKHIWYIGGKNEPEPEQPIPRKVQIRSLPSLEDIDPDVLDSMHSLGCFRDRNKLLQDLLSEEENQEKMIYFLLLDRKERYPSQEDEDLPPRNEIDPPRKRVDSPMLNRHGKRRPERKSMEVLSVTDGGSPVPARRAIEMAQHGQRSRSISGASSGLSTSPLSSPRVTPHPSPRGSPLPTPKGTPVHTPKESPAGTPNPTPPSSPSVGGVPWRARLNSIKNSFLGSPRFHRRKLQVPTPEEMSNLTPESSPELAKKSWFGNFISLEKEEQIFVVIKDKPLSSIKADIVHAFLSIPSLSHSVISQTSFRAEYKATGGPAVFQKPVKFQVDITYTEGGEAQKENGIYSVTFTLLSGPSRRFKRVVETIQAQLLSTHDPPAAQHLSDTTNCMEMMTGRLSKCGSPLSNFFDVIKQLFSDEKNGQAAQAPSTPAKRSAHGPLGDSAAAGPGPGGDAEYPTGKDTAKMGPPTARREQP
Serine/threonine-protein kinase BRSK1 (Homo sapiens), sequence (Q8TDC3 whole entry): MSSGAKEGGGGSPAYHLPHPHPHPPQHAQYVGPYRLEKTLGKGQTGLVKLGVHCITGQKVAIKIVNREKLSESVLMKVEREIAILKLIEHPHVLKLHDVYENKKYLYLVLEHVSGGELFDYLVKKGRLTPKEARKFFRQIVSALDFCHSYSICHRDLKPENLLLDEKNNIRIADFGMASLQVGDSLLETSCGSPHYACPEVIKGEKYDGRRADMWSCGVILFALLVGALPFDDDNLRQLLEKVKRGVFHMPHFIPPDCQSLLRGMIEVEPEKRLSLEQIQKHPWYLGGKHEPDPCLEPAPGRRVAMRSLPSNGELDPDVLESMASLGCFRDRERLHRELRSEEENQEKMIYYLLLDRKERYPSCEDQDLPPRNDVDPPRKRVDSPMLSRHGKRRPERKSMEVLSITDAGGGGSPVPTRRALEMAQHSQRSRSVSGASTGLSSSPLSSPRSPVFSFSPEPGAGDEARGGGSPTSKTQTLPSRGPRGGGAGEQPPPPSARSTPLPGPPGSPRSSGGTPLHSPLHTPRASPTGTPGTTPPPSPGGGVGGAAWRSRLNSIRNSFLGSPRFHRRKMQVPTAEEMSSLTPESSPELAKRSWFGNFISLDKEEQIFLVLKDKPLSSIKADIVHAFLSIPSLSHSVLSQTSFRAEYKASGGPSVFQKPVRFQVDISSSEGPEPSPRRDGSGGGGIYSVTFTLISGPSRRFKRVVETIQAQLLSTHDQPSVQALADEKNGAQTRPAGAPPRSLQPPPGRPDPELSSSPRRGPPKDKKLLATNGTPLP
Ribosomal protein S6 kinase alpha-3 (Homo sapiens), sequence (P51812 whole entry): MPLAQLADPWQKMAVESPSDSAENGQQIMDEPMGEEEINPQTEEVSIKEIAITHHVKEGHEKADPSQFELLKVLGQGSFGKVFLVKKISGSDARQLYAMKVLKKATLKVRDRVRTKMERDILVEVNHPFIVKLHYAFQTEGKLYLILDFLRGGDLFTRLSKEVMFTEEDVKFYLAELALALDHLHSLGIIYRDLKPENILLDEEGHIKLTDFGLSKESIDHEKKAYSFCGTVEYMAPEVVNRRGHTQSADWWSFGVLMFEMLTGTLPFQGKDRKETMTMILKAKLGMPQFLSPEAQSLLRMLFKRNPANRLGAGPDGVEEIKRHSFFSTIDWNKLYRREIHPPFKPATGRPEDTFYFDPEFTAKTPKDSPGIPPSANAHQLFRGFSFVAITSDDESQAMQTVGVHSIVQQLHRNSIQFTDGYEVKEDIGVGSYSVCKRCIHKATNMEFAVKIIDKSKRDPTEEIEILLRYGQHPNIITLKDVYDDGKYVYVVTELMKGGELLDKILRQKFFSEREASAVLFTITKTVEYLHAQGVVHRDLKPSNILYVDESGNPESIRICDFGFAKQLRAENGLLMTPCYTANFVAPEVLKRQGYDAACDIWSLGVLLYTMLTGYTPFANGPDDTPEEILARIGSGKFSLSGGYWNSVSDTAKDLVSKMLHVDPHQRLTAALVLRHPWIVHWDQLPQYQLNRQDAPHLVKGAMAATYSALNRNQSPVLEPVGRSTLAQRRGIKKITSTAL
Protein kinase C zeta type (Homo sapiens), sequence (Q05513 whole entry, looked up): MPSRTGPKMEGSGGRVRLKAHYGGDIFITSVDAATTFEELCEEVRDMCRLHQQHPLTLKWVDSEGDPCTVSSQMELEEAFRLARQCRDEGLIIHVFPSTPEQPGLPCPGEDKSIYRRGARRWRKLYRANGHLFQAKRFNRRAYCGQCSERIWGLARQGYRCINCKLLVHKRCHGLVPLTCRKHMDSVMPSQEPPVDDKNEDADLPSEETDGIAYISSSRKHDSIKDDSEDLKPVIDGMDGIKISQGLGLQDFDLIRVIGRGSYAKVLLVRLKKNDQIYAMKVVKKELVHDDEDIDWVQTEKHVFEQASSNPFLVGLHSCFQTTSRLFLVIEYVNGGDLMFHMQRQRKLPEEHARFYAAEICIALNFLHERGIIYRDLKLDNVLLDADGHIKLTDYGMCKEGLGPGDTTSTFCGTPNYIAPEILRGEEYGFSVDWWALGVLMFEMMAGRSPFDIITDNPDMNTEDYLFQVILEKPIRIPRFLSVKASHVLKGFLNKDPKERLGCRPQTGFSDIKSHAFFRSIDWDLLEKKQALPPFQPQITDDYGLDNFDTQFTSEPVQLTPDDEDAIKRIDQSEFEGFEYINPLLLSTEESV
Ribosomal protein S6 kinase alpha-1 (Homo sapiens), sequence (Q15418 whole entry): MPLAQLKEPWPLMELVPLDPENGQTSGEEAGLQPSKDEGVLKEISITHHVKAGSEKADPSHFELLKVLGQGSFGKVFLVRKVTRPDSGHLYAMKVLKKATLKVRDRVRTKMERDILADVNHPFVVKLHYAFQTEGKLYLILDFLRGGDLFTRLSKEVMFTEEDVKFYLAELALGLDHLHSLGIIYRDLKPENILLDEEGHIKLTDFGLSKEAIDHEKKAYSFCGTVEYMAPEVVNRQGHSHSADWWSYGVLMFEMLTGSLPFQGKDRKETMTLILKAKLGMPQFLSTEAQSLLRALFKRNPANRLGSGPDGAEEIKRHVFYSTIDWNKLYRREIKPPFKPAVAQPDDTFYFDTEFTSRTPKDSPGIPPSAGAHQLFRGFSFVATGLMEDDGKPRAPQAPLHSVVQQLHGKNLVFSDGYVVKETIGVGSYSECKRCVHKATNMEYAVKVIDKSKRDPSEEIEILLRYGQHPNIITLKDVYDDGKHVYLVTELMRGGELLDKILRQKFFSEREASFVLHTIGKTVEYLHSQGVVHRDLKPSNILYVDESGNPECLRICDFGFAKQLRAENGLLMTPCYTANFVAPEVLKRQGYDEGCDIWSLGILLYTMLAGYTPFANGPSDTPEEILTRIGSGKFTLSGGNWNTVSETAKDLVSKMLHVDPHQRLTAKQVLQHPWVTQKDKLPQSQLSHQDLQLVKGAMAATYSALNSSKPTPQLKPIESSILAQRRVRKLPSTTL
RAC-alpha serine/threonine-protein kinase, sequence (P31749 whole entry): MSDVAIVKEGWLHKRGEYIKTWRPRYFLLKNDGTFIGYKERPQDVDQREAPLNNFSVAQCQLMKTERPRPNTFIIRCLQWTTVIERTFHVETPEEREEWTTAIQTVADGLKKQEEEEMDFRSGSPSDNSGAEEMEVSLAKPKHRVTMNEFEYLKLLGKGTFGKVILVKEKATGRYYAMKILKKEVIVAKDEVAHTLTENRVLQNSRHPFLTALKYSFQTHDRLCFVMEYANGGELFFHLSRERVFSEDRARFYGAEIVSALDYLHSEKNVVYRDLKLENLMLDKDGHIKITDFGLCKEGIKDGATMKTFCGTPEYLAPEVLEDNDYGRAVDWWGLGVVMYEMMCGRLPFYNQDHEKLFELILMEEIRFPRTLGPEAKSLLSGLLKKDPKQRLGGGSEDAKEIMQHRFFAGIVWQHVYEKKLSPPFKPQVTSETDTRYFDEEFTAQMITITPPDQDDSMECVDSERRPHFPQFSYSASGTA
Serine/threonine-protein kinase Sgk2 (Homo sapiens), sequence (Q9HBY8 whole entry): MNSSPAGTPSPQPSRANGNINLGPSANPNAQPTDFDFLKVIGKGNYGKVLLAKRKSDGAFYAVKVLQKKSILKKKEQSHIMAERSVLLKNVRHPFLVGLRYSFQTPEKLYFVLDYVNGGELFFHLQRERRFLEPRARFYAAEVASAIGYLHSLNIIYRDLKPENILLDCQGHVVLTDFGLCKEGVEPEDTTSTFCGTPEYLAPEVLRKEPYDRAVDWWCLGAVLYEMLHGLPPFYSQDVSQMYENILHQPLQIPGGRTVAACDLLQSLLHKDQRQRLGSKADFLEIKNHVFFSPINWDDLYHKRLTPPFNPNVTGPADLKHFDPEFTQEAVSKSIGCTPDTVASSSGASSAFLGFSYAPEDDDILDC

Q: What does the source list for `CNc1nc(-c2ccc3c(N)n[nH]c3c2)cc(N2C[C@@H](C(=O)NC3CCCCC3)CC[C@H]2C)n1`?
A: IC50 [1]: 0.28 µM; IC50 [2]: 18 µM; Activity [3]: 4%; inhibition in vivo at 100 mg/kg [4]: 58%; Activity [5]: 13%; Activity [6]: 29%; Activity [7]: 14%; Activity [8]: 21%; Activity [9]: 12%; IC50 [10]: 0.35 µM; Activity [11]: 28%; inhibition in vivo at 100 mg/kg [12]: 71%; Activity [13]: 49%; IC50 [14]: > 27.5 µM; IC50 [15]: 0.52 µM; Activity [16]: 46%; Activity [17]: 33%; Cmax [18]: 4.51 µg/mL; Activity [19]: 0%; IC50 [20]: > 30 µM; inhibition in vivo at 100 mg/kg [21]: 57%; Activity [22]: 29%; Activity [23]: 46%; IC50 [24]: > 25.1 µM; Activity [25]: 16%; Activity [26]: 26%; Activity [27]: 38%; IC50 [28]: > 25.1 µM; Activity [29]: -2%; Activity [30]: 23%; Activity [31]: 44%; Activity [32]: 43%; IC50 ([33]; read-out: IC50): > 10 µM; IC50 ([33]; read-out: pIC50 (converted)): > 10 µM; Activity [34]: 17%; Activity [35]: 34%; inhibition in vivo at 100 mg/kg [36]: 29%; AUC [37]: 31.4 µg·h/mL; Activity [38]: 22%; IC50 [39]: > 10 µM; IC50 [40]: > 10 µM; IC50 [41]: 25.1 µM; IC50 [42]: > 25.1 µM
